The test system of assay [1] is HEK293. As to the kind of experiment: Induction of Axin-1 protein expression in recombinant human Wnt-3a-induced Wnt-HEK293 cells at 1 uM by fluorescence microscopy. Type of assay: functional, cell-based. In short, it runs like this: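 HEK293 cells treated at 1 µM, stained with anti-Axin-1 antibody and DAPI, imaged by fluorescence microscopy.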
Assay [2] is described as follows: Inhibition of Wnt/beta-Catenin signaling in human SW620 cells incubated for 24 hrs by TCF/LEF dual-luciferase reporter assay. Type of assay: cell-based. The conditions noted are these: SW-620, 24 h. In short, it runs like this:
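SW480 or SW620 cells seeded at 200,000/well and transiently transfected 24 h later with TOPflash firefly luciferase plus pRLTK-Renilla using lipofectamine 2000. After 16 h the medium was replaced with compound at a range of concentrations, three replicates each. Dual firefly/Renilla luciferase read 24 h later.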
For orientation: Reporter assays use an easily measured gene product as a stand-in for the process of interest.

This passage reports Activity and IC50 results from ChEMBL document CHEMBL4414663, “Pyrazole-4-Carboxamide (YW2065): A Therapeutic Candidate for Colorectal Cancer via Dual Activities of Wnt/β-Catenin Signaling Inhibition and AMP-Activated Protein Kinase (AMPK) Activation” (J Med Chem, 2019).

Each structure is given as a SMILES string. Activity calls are given as the source filed them. The calls are words filed in the database; no cut-off is given here.

Broadly, the IC50 is the midpoint of a concentration-inhibition curve. Lower therefore signals greater potency in that assay.

As for `Cc1c(C(=O)Nc2ccc3ccccc3n2)cnn1-c1ccccc1Br`, the outcome in assay [1] was Active. In addition, in assay [2], the concentration for half-maximal inhibition (IC50) is 0.194 nM.
